Test results as given in ChEMBL document CHEMBL4373633, “New methods to assess 6-thiopurine toxicity and expanding its therapeutic application to pancreatic cancer via small molecule potentiators” (Medchemcomm, 2019).
Calls of active or inactive are those of the source. The calls are words filed in the database; no cut-off is given here.

Assays:
[1] = system: REH; assay: Synergistic antiproliferative activity against human REH cells assessed as cell death at 5 uM after 72 hrs in presence of 10 uM 6TP by alamar blue assay (reference value: 10.8%); assay type: functional
[2] = system: MIA PaCa-2; assay: Synergistic antiproliferative activity against human MIAPaCa2 cells assessed as cell death at 2.5 uM after 72 hrs in presence of 50 uM 6TP by alamar blue assay (reference value: 13.8%); assay type: functional
[3] = system: REH; assay: Synergistic antiproliferative activity against human REH cells assessed as cell death at 2.5 uM after 72 hrs in presence of 50 uM 6TP by alamar blue assay (reference value: 21.9%); assay type: functional
[4] = system: REH; assay: Synergistic antiproliferative activity against human REH cells assessed as cell death at 2.5 uM after 72 hrs in presence of 10 uM 6TP by alamar blue assay (reference value: 10.8%); assay type: functional
[5] = system: MIA PaCa-2; assay: Synergistic antiproliferative activity against human MIAPaCa2 cells assessed as cell death at 2.5 uM after 72 hrs in presence of 25 uM 6TP by alamar blue assay (reference value: 6.4%); assay type: functional
[6] = system: REH; assay: Synergistic antiproliferative activity against human REH cells assessed as cell death at 5 uM after 72 hrs in presence of 50 uM 6TP by alamar blue assay (reference value: 21.9%); assay type: functional
[7] = system: MIA PaCa-2; assay: Synergistic antiproliferative activity against human MIAPaCa2 cells assessed as cell death at 5 uM after 72 hrs in presence of 10 uM 6TP by alamar blue assay (reference value: 6.9%); assay type: functional
[8] = system: REH; assay: Synergistic antiproliferative activity against human REH cells assessed as cell death at 5 uM after 72 hrs in presence of 25 uM 6TP by alamar blue assay (reference value: 12.2%); assay type: functional
[9] = system: HeLa; assay: Synergistic antiproliferative activity against human HeLa cells at 2.5 to 5 uM after 72 hrs in presence of 6TP by alamar blue assay; assay type: functional, cell-based
[10] = system: U-937; assay: Synergistic antiproliferative activity against human U937 cells at 2.5 to 5 uM after 72 hrs in presence of 6TP by alamar blue assay based Chou-Talalay method; assay type: functional, cell-based
[11] = system: A549; assay: Synergistic antiproliferative activity against human A549 cells at 2.5 to 5 uM after 72 hrs in presence of 6TP by alamar blue assay; assay type: functional, cell-based
[12] = system: REH; assay: Synergistic antiproliferative activity against human REH cells assessed as cell death at 2.5 uM after 72 hrs in presence of 25 uM 6TP by alamar blue assay (reference value: 12.2%); assay type: functional
[13] = system: A549; assay: Antiproliferative activity against human A549 cells assessed as reduction in cell viability after 72 hrs by alamar blue assay; assay type: functional, cell-based; conditions: A549, 72 h
In short: (§1)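 Cell lines from ATCC, grown in medium with FBS and antibiotics at 37 °C, 5% CO2, 95% humidity. Compound DMSO stocks diluted in medium over 31.6 nM–200 μM, tested in triplicate. Plated at 2000 cells/well (adherent) or 3500 (suspension). After 69 h of continuous exposure, Alamar Blue was added for 3 h more. Fluorescence read at ex 560/em 590 nm. IC50 from ≥3 independent experiments.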

[14] = system: MIA PaCa-2; assay: Synergistic antiproliferative activity against human MIAPaCa2 cells assessed as cell death at 5 uM after 72 hrs in presence of 50 uM 6TP by alamar blue assay (reference value: 13.8%); assay type: functional
[15] = system: MIA PaCa-2; assay: Synergistic antiproliferative activity against human MIAPaCa2 cells assessed as cell death at 5 uM after 72 hrs in presence of 100 uM 6TP by alamar blue assay (reference value: 30.7%); assay type: functional
[16] = system: MIA PaCa-2; assay: Synergistic antiproliferative activity against human MIAPaCa2 cells assessed as cell death at 2.5 uM after 72 hrs in presence of 10 uM 6TP by alamar blue assay (reference value: 6.9%); assay type: functional
[17] = system: MIA PaCa-2; assay: Synergistic antiproliferative activity against human MIAPaCa2 cells assessed as cell death at 5 uM after 72 hrs in presence of 25 uM 6TP by alamar blue assay (reference value: 6.4%); assay type: functional
[18] = system: MIA PaCa-2; assay: Synergistic antiproliferative activity against human MIAPaCa2 cells assessed as cell death at 2.5 uM after 72 hrs in presence of 100 uM 6TP by alamar blue assay (reference value: 30.7%); assay type: functional
[19] = system: REH; assay: Synergistic antiproliferative activity against human REH cells assessed as cell death at 2.5 uM after 72 hrs in presence of 100 uM 6TP by alamar blue assay (reference value: 49.5%); assay type: functional
[20] = system: REH; assay: Synergistic antiproliferative activity against human REH cells assessed as cell death at 5 uM after 72 hrs in presence of 100 uM 6TP by alamar blue assay (reference value: 49.5%); assay type: functional
[21] = system: REH; assay: Synergistic antiproliferative activity against human REH cells at 2.5 to 5 uM uM after 72 hrs in presence 6TP by alamar blue assay based alamar blue assay; assay type: functional, cell-based
[22] = target: T1, UDP-glucose 6-dehydrogenase (Streptococcus pyogenes, UniProt P0C0F4); assay: Inhibition of Streptococcus pyogenes UDPGDH expressed in Escherichia coli assessed as inhibitior constant after 20 to 120 secs by UV-VIS spectroscopic analysis
[23] = Inhibition of UDPGDH/UGT-1A in hepatocytes (unknown origin) assessed as reduction in BDG production at 25 uM by HPLC analysis; assay type: ADME, cell-based; conditions: human
[24] = target: T1, UDP-glucose 6-dehydrogenase; assay: Inhibition of Streptococcus pyogenes UDPGDH expressed in Escherichia coli assessed as inhibitior constant by mesuring UDPGA production after 20 to 120 secs by HPLC analysis
In short: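 UDPGA formed by UDPGDH was quantified by reverse-phase C18 HPLC at 262 nm against a UDPGA standard curve. Aqueous phase 8 mM imidazole/2.5 mM TBAHS, pH 6.5; organic phase methanol; 0.5 mL/min gradient over a 23 min run. UDPG was varied at several inhibitor levels. Slopes of the lines were plotted against inhibitor concentration, and Ki was taken as the […] x-intercept.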

[25] = Inhibition of Streptococcus pyogenes UDPGDH expressed in Escherichia coli/rat liver microsome UGT-1A assessed as reduction in BMG production at 5 uM in presence of UDPGA by HPLC analysis; assay type: ADME; conditions: microsomes
In short: (§2)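 Coupled in vitro model in phosphate buffer with alamethicin. Microsomal UGT-1A 4.4 units/mL, 2 mM bilirubin, 10 mM NAD+, 5 mM UDPG, UDPGDH:UGT-1A ratio 1:2200. Reaction started by adding UDPGDH. UDPGA-rescue arm included 15 μM UDPGA. Bilirubin mono- and diglucuronide formation measured by HPLC.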

[26] = Inhibition of Streptococcus pyogenes UDPGDH expressed in Escherichia coli/rat liver microsome UGT-1A assessed as reduction in BDG production at 5 uM in presence of UDPGA by HPLC analysis; assay type: ADME; conditions: microsomes; in short: as §2
[27] = Inhibition of UDPGDH/UGT-1A in hepatocytes (unknown origin) assessed as reduction in BDG production at 5 uM by HPLC analysis; assay type: ADME, cell-based; conditions: human
[28] = Inhibition of Streptococcus pyogenes UDPGDH expressed in Escherichia coli/rat liver microsome UGT-1A assessed as reduction in BMG production at 5 uM by HPLC analysis; assay type: ADME; conditions: microsomes; in short: as §2
[29] = Inhibition of Streptococcus pyogenes UDPGDH expressed in Escherichia coli/rat liver microsome UGT-1A assessed as reduction in BDG production at 5 uM by HPLC analysis; assay type: ADME; conditions: microsomes; in short: as §2
[30] = Inhibition of UDPGDH/UGT-1A in hepatocytes (unknown origin) assessed as reduction in BMG production at 5 uM in presence of UDPGA by HPLC analysis; assay type: ADME, cell-based; conditions: human
[31] = system: U-937; assay: Antiproliferative activity against human U937 cells assessed as reduction in cell viability after 72 hrs by alamar blue assay; assay type: functional, cell-based; conditions: U-937, 72 h; in short: as §1
[32] = system: MIA PaCa-2; assay: Antiproliferative activity against human MIAPaCa2 cells assessed as reduction in cell viability after 72 hrs by alamar blue assay; assay type: functional, cell-based; conditions: MIA PaCa-2, 72 h; in short: as §1
[33] = system: HeLa; assay: Antiproliferative activity against human HeLa cells assessed as reduction in cell viability after 72 hrs by alamar blue assay; assay type: functional, cell-based; in short: as §1
[34] = Inhibition of Streptococcus pyogenes UDPGDH expressed in Escherichia coli/rat liver microsome UGT-1A assessed as reduction in BDG production at 10 uM by HPLC analysis; assay type: ADME; conditions: microsomes; in short: as §2
[35] = Inhibition of Streptococcus pyogenes UDPGDH expressed in Escherichia coli/rat liver microsome UGT-1A assessed as reduction in BMG production at 10 uM by HPLC analysis; assay type: ADME; conditions: microsomes; in short: as §2

T1 sequence (P0C0F4 whole entry): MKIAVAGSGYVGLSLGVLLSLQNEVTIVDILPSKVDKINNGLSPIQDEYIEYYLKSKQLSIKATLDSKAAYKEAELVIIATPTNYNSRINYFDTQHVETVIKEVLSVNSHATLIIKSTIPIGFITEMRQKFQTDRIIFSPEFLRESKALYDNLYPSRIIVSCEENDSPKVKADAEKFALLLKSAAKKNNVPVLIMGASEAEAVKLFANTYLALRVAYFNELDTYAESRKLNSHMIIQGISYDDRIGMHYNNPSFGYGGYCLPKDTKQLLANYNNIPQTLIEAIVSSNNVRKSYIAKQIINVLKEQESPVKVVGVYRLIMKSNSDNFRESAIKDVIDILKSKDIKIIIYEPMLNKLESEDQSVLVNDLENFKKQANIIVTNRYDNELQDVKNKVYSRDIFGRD

Ki [22] | Ki [24] | SMILES | Activity [2] | Activity [5] | Activity [7] | Activity [9] | Activity [10] | Activity [11] | IC50 [13] | Activity [14] | Activity [15] | Activity [16] | Activity [17] | Activity [18] | Activity [21] | also measured
288 µM | 111 µM | Sc1ncnc2nc[nH]c12 [MERCAPTOPURINE ANHYDROUS] |  |  |  |  |  |  |  |  |  |  |  |  |  | inhibition (INH) [23]: Active
7 µM | 5 µM | O=c1[nH]c(=S)c2[nH]c(=O)[nH]c2[nH]1 |  |  |  |  |  |  |  |  |  |  |  |  |  | inhibition (INH) [25]: Not Active; inhibition (INH) [26]: Not Active; inhibition (INH) [27]: Active; inhibition (INH) [28]: Active; inhibition (INH) [29]: Active; inhibition (INH) [30]: Not Active

Further lines, the molecule ahead of its results:

SMILES | Ki [22] | Ki [24] | Activity [2] | Activity [5] | Activity [7] | Activity [9] | Activity [10] | Activity [11] | IC50 [13] | Activity [14] | Activity [15] | Activity [16] | Activity [17] | Activity [18] | Activity [21] | also measured
COCOc1cc(OC)c(C(=O)/C=C/c2ccccc2)c(OCOC)c1 |  |  | 25.1% | 18.6% | 25.4% | inactive | inactive | inactive | 7.2 µM | 40.8% | 61.2% | 16.5% | 30% | 49.1% |  | Activity [1]: 12.7%; Activity [3]: 22.1%; Activity [4]: 11.1%; Activity [6]: 26.1%; Activity [8]: 19.1%; Activity [12]: 13.5%; Activity [19]: 51%; Activity [20]: 51%
COCOc1cc(O)c(C(=O)/C=C/c2ccccc2)c(OCOC)c1 |  |  | 9.7% | 7.2% | 8.1% | inactive | inactive | inactive |  | 13% | 19.9% | 7% | 8.2% | 15.2% | inactive | 
COCOc1cc(OCOC)c(C(=O)/C=C/c2ccccc2)c(OCOC)c1 |  |  | 16.9% | 15% | 18.4% | inactive | inactive | inactive | > 20 µM | 17% | 19.3% | 14.2% | 17.3% | 17.6% | inactive | IC50 [31]: 7.4 µM; IC50 [32]: > 20 µM; IC50 [33]: 12.2 µM
CNC(=O)c1cc(Oc2ccc(NC(=O)Nc3ccc(Cl)c(C(F)(F)F)c3)c(F)c2)ccn1 [REGORAFENIB] |  |  |  |  |  |  |  |  |  |  |  |  |  |  |  | inhibition (INH) [34]: Active; inhibition (INH) [35]: Active
